The source made the active and inactive calls. The rule behind the calls is not given here.
How the values were obtained:
[1] = tested on: Mus musculus; assay: Tmax in BALB/C mouse at 10 mg/kg, po or 2 mg/kg, iv by LC-MS/MS method; assay type: ADME, organism-based; conditions: in vivo
Procedure, shortened: (§1)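 Single-dose PK: iv bolus 2 mg/kg in 5% DMSO/40% PEG400/55% saline and/or oral gavage 10 mg/kg as 0.445% microcrystalline cellulose microsuspension; BALB/C nude mice (15−20 g, N = 16 per arm) or male Sprague−Dawley rats (250 ± 20 g, N = 3). Blood at eight (po) or nine (iv) time points into sodium heparin, plasma by LC-MS/MS, noncompartmental analysis.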

[2] = tested on: Bel-7402; assay type: functional, Homo sapiens
[3] = tested on: BEL-7404; assay: Antitumor activity against human BEL-7404 cells xenografted in BALB/C mouse assessed as tumor growth inhibition at 50 mg/kg, po qd for 4 weeks; conditions: BEL-7404, po, 672 h, read-out: TGI
[4] = tested on: BGC-823; assay type: functional, Homo sapiens
[5] = tested on: MGC-803; assay type: functional, Homo sapiens
[6] = tested on: Mus musculus; assay: Half life in BALB/C mouse at 10 mg/kg, po or 2 mg/kg, iv by LC-MS/MS method; assay type: ADME, organism-based; conditions: in vivo
Procedure, shortened: (§2)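 Female-unspecified BALB/C nude mice (15−20 g, N = 16 per arm); iv bolus 2 mg/kg in 5% DMSO/40% PEG400/55% saline and/or oral gavage 10 mg/kg as 0.445% microcrystalline cellulose microsuspension. Blood sampled at nine (iv) or eight (po) time points into sodium heparin tubes; plasma by LC-MS/MS; noncompartmental analysis.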

[7] = tested on: Mus musculus; assay: AUC in BALB/C mouse at 10 mg/kg, po or 2 mg/kg, iv by LC-MS/MS method; assay type: ADME, organism-based, Plasma; conditions: in vivo; procedure, shortened: as §2
[8] = Antitumor activity against treatment responding human hepatocellular carcinoma patient tumor xenografted in BALB/C mouse assessed as tumor growth inhibition at 100 mg/kg, po administered every other day for 4 weeks; assay type: functional; conditions: 672 h, read-out: TGI
Procedure, shortened: (§3)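 Tumor fragments (3×3×3 mm3) from HCC patients implanted subcutaneously in right flank of female BALB/c nu/nu mice (6−7 weeks). At about 200 (150−250) mm3, randomized (n = 10 per arm); Q2D PO 100 mpk in 15% Kleptose pH 4.5 tartaric buffer, about four weeks; caliper tumor volume three times weekly.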

[9] = molecular target: Voltage-gated inwardly rectifying potassium channel KCNH2 (Homo sapiens, UniProt Q12809); assay: Inhibition of human ERG expressed in CHO cells by patch clamp method; assay type: cell-based
Chain of Voltage-gated inwardly rectifying potassium channel KCNH2 (Q12809 whole entry): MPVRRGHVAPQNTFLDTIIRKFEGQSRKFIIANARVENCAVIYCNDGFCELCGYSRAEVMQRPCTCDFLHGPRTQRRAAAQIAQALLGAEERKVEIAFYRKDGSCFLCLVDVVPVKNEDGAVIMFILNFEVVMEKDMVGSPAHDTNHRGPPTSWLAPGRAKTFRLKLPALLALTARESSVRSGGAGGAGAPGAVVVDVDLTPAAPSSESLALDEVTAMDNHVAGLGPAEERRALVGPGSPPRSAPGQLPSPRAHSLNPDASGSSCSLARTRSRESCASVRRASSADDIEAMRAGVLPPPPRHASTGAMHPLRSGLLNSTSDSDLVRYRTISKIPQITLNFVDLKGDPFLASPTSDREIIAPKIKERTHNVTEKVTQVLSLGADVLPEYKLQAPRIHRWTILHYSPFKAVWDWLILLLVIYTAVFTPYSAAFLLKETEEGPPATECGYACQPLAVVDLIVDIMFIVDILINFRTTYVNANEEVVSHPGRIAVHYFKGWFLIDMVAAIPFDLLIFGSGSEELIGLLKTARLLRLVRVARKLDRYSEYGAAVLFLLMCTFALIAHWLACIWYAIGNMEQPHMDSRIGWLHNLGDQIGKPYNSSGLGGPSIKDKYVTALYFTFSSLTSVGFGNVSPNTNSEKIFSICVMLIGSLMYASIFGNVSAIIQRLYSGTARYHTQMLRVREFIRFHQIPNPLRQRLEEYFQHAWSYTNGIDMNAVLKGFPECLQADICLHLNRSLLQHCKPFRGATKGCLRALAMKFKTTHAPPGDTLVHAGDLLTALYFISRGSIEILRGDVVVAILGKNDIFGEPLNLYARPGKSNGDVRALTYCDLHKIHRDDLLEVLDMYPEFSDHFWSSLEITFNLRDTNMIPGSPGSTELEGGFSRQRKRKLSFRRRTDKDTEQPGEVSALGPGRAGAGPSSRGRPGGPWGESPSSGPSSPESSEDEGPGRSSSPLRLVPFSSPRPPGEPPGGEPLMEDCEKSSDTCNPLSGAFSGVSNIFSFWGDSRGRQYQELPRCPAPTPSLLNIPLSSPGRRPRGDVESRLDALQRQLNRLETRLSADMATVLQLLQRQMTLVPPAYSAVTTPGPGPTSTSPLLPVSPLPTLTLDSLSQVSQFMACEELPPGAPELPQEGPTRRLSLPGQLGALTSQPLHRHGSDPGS

[10] = Volume of distribution at steady state in BALB/C mouse at 10 mg/kg, po or 2 mg/kg, iv by LC-MS/MS method; assay type: ADME, organism-based; set-up: unit not given here; conditions: in vivo, read-out: Vdss; procedure, shortened: as §1
[11] = tested on: SGC-7901; assay: Inhibition of Class 1 histone deacetylase in human SGC7901 cells assessed as […] at 0.6 to 5 uM incubated for 24 hrs by Western blot method; assay type: cell-based
Procedure, shortened: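 SGC-7901 cells (1 × 10^6) seeded overnight, treated 24 h at indicated concentrations; lysed on ice with protease inhibitor, 15 000 g supernatant; 30 μg protein by SDS-PAGE, nitrocellulose, antibody probing for acetylated histone H3 and p21, ECL detection.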

[12] = tested on: Mus musculus; assay: Up-regulation of FN1 gene expression in human hepatocellular carcinoma patient tumor xenografted in BALB/C mouse at 100 mg/kg, po administered every other day for 4 weeks by […]; assay type: functional, organism-based; set-up: dose 100 mg/kg
Procedure, shortened: (§4)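 Patient HCC tumor fragments (3 × 3 × 3 mm3) implanted subcutaneously in female BALB/c nu/nu mice; at ~200 (150−250) mm3 dosed orally Q2D 100 mpk in 15% Kleptose pH 4.5 tartaric buffer for about four weeks. Tumor RNA (TRIzol, DNase I) run on 22-gene qRT-PCR array, normalized to GAPDH/β-glucuronidase by ΔCt, fold change versus day 0.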

[13] = tested on: Mus musculus; assay: Up-regulation of CCND2 gene expression in human hepatocellular carcinoma patient tumor xenografted in BALB/C mouse at 100 mg/kg, po administered every other day for 4 weeks by […]; assay type: functional, organism-based; set-up: dose 100 mg/kg; procedure, shortened: as §4
[14] = tested on: Mus musculus; assay: Up-regulation of CDKN2B gene expression in human hepatocellular carcinoma patient tumor xenografted in BALB/C mouse at 100 mg/kg, po administered every other day for 4 weeks by […]; assay type: functional, organism-based; set-up: dose 100 mg/kg; procedure, shortened: as §4
[15] = tested on: Mus musculus; assay: Up-regulation of CEBPA gene expression in human hepatocellular carcinoma patient tumor xenografted in BALB/C mouse at 100 mg/kg, po administered every other day for 4 weeks by […]; assay type: functional, organism-based; set-up: dose 100 mg/kg; procedure, shortened: as §4
[16] = tested on: SGC-7901; assay: Induction of cell cycle arrest in human SGC7901 cells assessed as accumulation at G1/G2 phase incubated for 24 hrs by flow cytometry; assay type: functional, cell-based
Procedure, shortened: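 SGC-7901 cells (1 × 10^5, about 50% confluent) treated 24 h with a concentration series; fixed in chilled 70% ethanol 1 h at 4 °C, stained 1 h at room temperature with propidium iodide (50 μg/mL) plus RNase A and 0.05% Triton X-100; analysed by flow cytometry.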

[17] = tested on: Mus musculus; assay: Up-regulation of PYCARD gene expression in human hepatocellular carcinoma patient tumor xenografted in BALB/C mouse at 100 mg/kg, po administered every other day for 4 weeks by […]; assay type: functional, organism-based; set-up: dose 100 mg/kg; procedure, shortened: as §4
[18] = tested on: Mus musculus; assay: Up-regulation of THBS1 gene expression in human hepatocellular carcinoma patient tumor xenografted in BALB/C mouse at 100 mg/kg, po administered every other day for 4 weeks by […]; assay type: functional, organism-based; set-up: dose 100 mg/kg; procedure, shortened: as §4
[19] = tested on: Mus musculus; assay: Inhibition of Class 1 histone deacetylase in treatment responding human hepatocellular carcinoma patient tumor xenografted in BALB/C mouse assessed as induction of histone H3 acetylation at 100 mg/kg, po administered every other day for 4 weeks by immunohistochemistry; assay type: functional, organism-based; set-up: dose 100 mg/kg
Procedure, shortened: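 Patient-derived HCC xenografts in female nude mice given 100 mpk Q2D PO (15% Kleptose, pH 4.5 tartaric buffer); single dose on last day, tumors harvested 0 to 24 h post-dose. Paraffin sections, citrate pH 6.0 antigen retrieval, anti-Ac-H3 (Lys9) 1:200 overnight 4 °C, HRP/DAB; scored 0−3 independently by two pathologists.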

[20] = tested on: Mus musculus; assay: Reactivation of SPINT2 gene expression in treatment responding human hepatocellular carcinoma patient tumor xenografted in BALB/C mouse at 100 mg/kg, po administered every other day for 4 weeks; assay type: functional, organism-based; set-up: dose 100 mg/kg; procedure, shortened: as §4
[21] = tested on: Mus musculus; assay: Up-regulation of TFPI2 gene expression in human hepatocellular carcinoma patient tumor xenografted in BALB/C mouse at 100 mg/kg, po administered every other day for 4 weeks by […]; assay type: functional, organism-based; set-up: dose 100 mg/kg; procedure, shortened: as §4
[22] = tested on: Mus musculus; assay: Inhibition of Class 1 histone deacetylase in human Bel7404 cells xenografted BALB/C mouse assessed as induction of histone H3 acetylation at 100 mg/kg, po administered every other day for 4 weeks by Western blot method; conditions: Bel-7404
[23] = tested on: Homo sapiens; assay: Antitumor activity against treatment non-responding human hepatocellular carcinoma patient tumor xenografted in BALB/C mouse assessed as tumor growth inhibition at 100 mg/kg, po administered every other day for 4 weeks; assay type: functional, organism-based; set-up: dose 100 mg/kg; procedure, shortened: as §3

## CN1C[C@H](C(=O)Nc2ccc(Cl)cc2)[C@@H](c2ccc(/C=C/C(=O)Nc3ccccc3N)cc2)C1 [listing 1 of 2 here]
[1]
  Tmax: 0.25 h
[2]
  GI90: 1200 nM
[3]
  inhibition in vivo at 50 mg/kg: > 60%
[4]
  GI90: 2200 nM
[5]
  GI90: 2000 nM
[6]
  t1/2: 3.4 h
[7]
  AUC: 6316 ng·h/mL
[8]
  inhibition in vivo at 100 mg/kg: 50%

## CN1C[C@H](C(=O)Nc2ccc(Cl)cc2)[C@@H](c2ccc(/C=C/C(=O)Nc3ccccc3N)cc2F)C1 (racemic)
[9]
  IC50: 7000 nM
[10]
  Vd: 3

## CN1C[C@H](C(=O)Nc2ccc(Cl)cc2)[C@@H](c2ccc(/C=C/C(=O)Nc3ccccc3N)cc2)C1 [listing 2 of 2 here]
[11]
  inhibition: Dose-dependent effect
[12]
  Activity: Active
[13]
  Activity: Active
[14]
  Activity: Active
[15]
  Activity: Active
[16]
  Activity: Dose-dependent effect
[17]
  Activity: inactive
[18]
  Activity: Active
[19]
  inhibition: Active
[20]
  Activity: Active
[21]
  Activity: inactive
[22]
  inhibition: Active
[23]
  TGI: inactive

Reference: ChEMBL document CHEMBL2177000, “Pharmacokinetic optimization of class-selective histone deacetylase inhibitors and identification of associated candidate predictive biomarkers of hepatocellular carcinoma tumor response” (J Med Chem, 2012)
